# An excerpt weighted towards active compounds, which were near 1.5% of everything screened.
# proCasp7 act: procaspase-7 activators, primary screen, counter-screen for procaspase-3 activator project, biochemical, absorbance, HTS, human; recombinant procaspase-7, Ac-DEVD-pNA absorbance 405 nm; D23A/D198A/D206A triple mutant, cannot self-cleave; scale: DMSO 0, 5 µM enzyme 100; activation, % at 8.5 µM; hit rate 0.093% among 330,000; AID 463210, 2010;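 active = percent activation above the screen-wide mean plus 3 SD, cut at about 25% in these data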
# Target sequence (P55210 whole entry D23A/D198A/D206A): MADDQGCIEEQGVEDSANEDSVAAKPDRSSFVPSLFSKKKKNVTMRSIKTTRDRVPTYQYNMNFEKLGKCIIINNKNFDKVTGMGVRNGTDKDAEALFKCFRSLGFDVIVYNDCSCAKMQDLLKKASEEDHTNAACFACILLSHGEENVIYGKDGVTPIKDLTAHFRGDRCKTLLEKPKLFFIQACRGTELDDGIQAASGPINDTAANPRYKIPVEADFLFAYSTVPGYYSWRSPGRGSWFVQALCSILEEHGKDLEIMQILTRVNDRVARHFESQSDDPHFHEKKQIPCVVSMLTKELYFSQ
#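 Assay system: Uncleavable procaspase-7 mutant enzyme / Input: 2 µM procaspase-7 mutant as dispensed / Dosing: single nominal 8.5 µM compound dose, 0.8% DMSO final / Timing: 1 h enzyme–compound preincubation and 2 h substrate reaction, both 25 °C / Detection: p-Nitroaniline absorbance at 405 nm, read at 0 and 120 min / Replication: singlicate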
# bovine MsrA act: bovine MsrA enzyme activators, primary screen, biochemical, absorbance, HTS | Methionine sulfoxide reductase A (Bos taurus) | purified bovine MsrA, absorbance read-out | activation, % at 10.6 µM | hit rate 0.3% among 360,000; in the data active = activation above about 7.5%;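 note: 0% = vehicle and 100% = reference activator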
# TbMetRS inhib: T. brucei MetRS inhibitors, primary screen, biochemical, luminescence | methionyl-tRNA synthetase (Trypanosoma brucei brucei) | purified T. brucei MetRS, ATP depletion, Kinase-Glo luminescence | inhibition, % at 11.9 µM | hit rate 0.4% among 360,000 | AID 624268, 2012;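 active = inhibition above a per-plate cutoff of the control wells' mean inhibition plus 3 SD, cut at about 5.5% in these data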;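 note: 0% = DMSO wells median and 100% = median of wells with control inhibitor compound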
#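 Assay system: T. brucei methionyl-tRNA synthetase, purified | Medium: HEPES buffer with MgCl2, KCl, DTT, spermine, BSA, pyrophosphatase | Compound: 11.9 µM single point | Incubation: 15 min enzyme-compound preincubation, 2 h reaction, 10 min detection, 25 °C | Measured by: Kinase-Glo luciferase luminescence reporting remaining unconsumed ATP | Measure: % inhibition normalized to control-well medians | Replication: Singlicate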
# MsrA inh: bovine MsrA enzyme inhibitors, primary screen, biochemical, absorbance, HTS. Methionine sulfoxide reductase A (Bos taurus). purified bovine MsrA, absorbance read-out. inhibition, % at 15.5 µM. hit rate 0.75% among 360,000;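 note: 0% = vehicle wells with enzyme and 100% = reference inhibitor wells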
# proCasp3 act: activators of human procaspase-3 D3A mutant, primary screen, biochemical, absorbance, PC-3 D3A mutant, single concentration; Caspase-3 (Homo sapiens), P42574; hit rate 0.11% among 330,000; AID 463141, 2010; recombinant procaspase-3 D3A, Ac-DEVD-pNA absorbance 405 nm; activation, % at 8.5 µM;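 active = activation above the mean of all tested compounds plus 3 SD, cut at about 21% in these data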;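 note: 0% = DMSO alone and 100% = DMSO wells spiked with extra 5 µM PC-3 D3A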
# Target sequence (P42574 whole entry D9A/D28A/D175A): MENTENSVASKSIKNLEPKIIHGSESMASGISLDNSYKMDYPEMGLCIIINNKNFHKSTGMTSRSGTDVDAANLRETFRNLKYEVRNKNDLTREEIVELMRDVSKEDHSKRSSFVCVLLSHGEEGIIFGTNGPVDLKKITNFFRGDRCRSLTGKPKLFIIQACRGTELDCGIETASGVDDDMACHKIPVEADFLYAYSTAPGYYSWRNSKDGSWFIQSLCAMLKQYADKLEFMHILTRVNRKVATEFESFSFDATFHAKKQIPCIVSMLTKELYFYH
#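 Assay system – Procaspase-3 D3A mutant · Benchmarks – DMSO low control, extra-enzyme high control · Technique – 405 nm absorbance of p-nitroaniline, reads at 0 and 120 min · Doses – 8.5 µM nominal · Measure – % activation between DMSO and enzyme-spiked controls · Also added – Ac-DEVD-pNA chromogenic peptide substrate · Schedule – 1 h compound preincubation, 2 h substrate hydrolysis at 25 °C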
# MsrA activ conf: bovine MsrA activators, retest, confirmation, biochemical, absorbance, HTS. shares compounds with bovine MsrA act. purified bovine MsrA, absorbance read-out. activation, % at 10.6 µM. hit rate 12% among 1,000; in the data active = activation above about 4%;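 note: enzyme coupled to thioredoxin and thioredoxin reductase with NADPH; 0% = vehicle wells and 100% = reference activator wells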
# Tb MetRS conf: T. brucei MetRS inhibitors, confirmation, biochemical, luminescence; inhibition, % at 11.9 µM; T. brucei MetRS enzyme, luminescence (ATP depletion); shares compounds with TbMetRS inhib; hit rate 93% among 1,400; in the data active = inhibition above about 7%
# Jurkat tox: Jurkat T cell cytotoxicity, cytotoxicity control for T. brucei MetRS inhibitor project, luminescence, high throughput | inhibition, % at 8.3 µM | Jurkat cells viability, ATP luminescence | hit rate 12% among 1,400 | shares compounds with TbMetRS inhib | AID 624413, 2012; in the data active = inhibition above about 15%;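 note: 0% = vehicle and 100% = reference inhibitor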
# Tb MetRS inh FP: T. brucei MetRS inhibitors, orthogonal assay for T. brucei MetRS inhibitor project, biochemical, fluorescence polarization. shares compounds with TbMetRS inhib. inhibition, % at 11.9 µM. hit rate 44% among 1,400. AID 651607, 2012. purified T. brucei MetRS; in the data active = inhibition above about 17%;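 note: 0% = vehicle wells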
# MsrA conf: bovine MsrA inhibitors, retest, confirmation, biochemical, absorbance, HTS; inhibition, % at 15.5 µM; shares compounds with MsrA inh; hit rate 41% among 2,300; purified bovine MsrA, absorbance read-out;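 note: coupled to thioredoxin reductase with NADPH and selenocystamine and DMSO as substrate; 0% = vehicle only and 100% = full effect of reference inhibitor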
# * hit, by the source's call; / = not tested or not shown. Cut-off read from the data, not from the text of the source, unless noted: active = inhibition above about 4.5%; inactive = the rest.
SMILES,proCasp7 act,bovine MsrA act,TbMetRS inhib,MsrA inh,proCasp3 act,MsrA conf,others
CCc1ccc(-n2c(O)c(/C=N/NC(=O)c3ccncc3)c(=O)[nH]c2=O)cc1,-3,-6,-1,4.7*,-6,4.6*,
COc1ccccc1-n1c(O)c(C=Nc2c(C)n(C)n(-c3ccccc3)c2=O)c(=O)[nH]c1=O,-5,-4,0,5.4*,1,4.8*,
C[n+]1c(-c2ccccc2)c2cc(N)ccc2c2ccc(N)cc21,-6,4,-1,44*,5,34*,
O=S1(=O)N(CCN2CC=C(c3c[nH]c4cc(F)ccc34)CC2)c2cccc3c2N1CCC3,-14,7.8*,0,-1,-3,/,MsrA activ conf=-1
O=C1NC(=O)N(Cc2cccs2)C(=O)/C1=C/c1ccc(N2CCOCC2)cc1,-17,-8,-1,4.7*,0,3,
O=C(NC1CN2CCC1CC2)c1ccc(Cl)cc1 (configuration not stated),/,/,/,-2,/,/,
CC(=O)NCC1=C(c2ccc(S(C)(=O)=O)cc2)C[C@@H]2CC[C@H]1N2CCOc1ccccc1,/,/,/,0,/,/,
CCCCC(=O)N/N=C/c1c(O)n(Cc2ccco2)c(=O)[nH]c1=O,2,-2,0,2,-13,/,
C=C1C(=O)OC2CC3(C)OC3C3OC3C3=CC(OC3=O)C12 (configuration not stated),/,-12,0,1,/,/,
C=CCN1CC[C@]23c4c5ccc(O)c4OC2C(=O)CC[C@@]3(O)[C@H]1C5 (some centres not stated),/,/,/,-1,/,/,
COc1cc(CCN)c(OC)cc1C,/,/,/,-1,/,/,
CC(=O)NC(Cc1ccc(N(CCCl)CCCl)cc1)C(=O)O (configuration not stated),1,-11,0,1,0,/,
COCCCn1c(N)c(C(=O)Nc2ccccc2)c2nc3ccccc3nc21,-13,-1,2,-1,-16,/,
COc1cc(C(=O)NN=Cc2ccc(N(CCCl)CCCl)cc2)cc(OC)c1OC,/,-6,0,5.2*,/,4,
COc1cc2c(cc1O)C[C@H]1c3c(cc(O)c(OC)c3-2)CCN1C,11,-4,-1,21*,11,9.2*,
COc1cc(/C=C2\C(=O)NC(=O)N(CCc3ccc(F)cc3)C2=O)ccc1O,-20,-13,-1,7.6*,-5,4,
Cc1ccc2nc(-c3ccc(CN4CCC(n5c(=O)[nH]c6cc(Cl)ccc65)CC4)cc3)c(-c3ccccc3)nc2c1,/,/,/,1,/,/,
C[C@@H]1CNCCN1c1ccc(N2CC[C@@H](O)C2)c(C#N)c1,/,/,/,0,/,/,
CCCCn1c(NS(=O)(=O)c2ccccc2)c(C(=O)OCC)c2nc3ccccc3nc21,-10,-4,13*,1,-13,/,Tb MetRS conf=4;Jurkat tox=10;Tb MetRS inh FP=-1
CSc1nc(N)c(N=Nc2ccc([As](=O)(O)O)cc2)c(=O)[nH]1,-7,-6,0,82*,-6,86*,
CC[C@]12CCN(CC3(O)CC3)[C@H](Cc3ccc(O)cc31)C2(C)C,/,/,/,-1,/,/,
O=C(O)C(Br)Br,/,/,/,0,/,/,
COC(=O)C1C(c2ccc(I)cc2)CC2CCC1N2C (configuration not stated),/,/,/,-1,/,/,
COc1ccc2nc(-c3ccc(CN4CCC(n5c(=O)[nH]c6cc(Cl)ccc65)CC4)cc3)c(-c3ccccc3)nc2c1,/,/,/,1,/,/,
COc1ccc(N=Nc2c(O)[nH]c(=S)[nH]c2=O)cc1,-10,-4,-1,0,-30,/,
SMILES,proCasp7 act,bovine MsrA act,TbMetRS inhib,MsrA inh,proCasp3 act,MsrA conf,others
CCOP(=O)(Nc1ccc2c(c1)C(=NNC(N)=S)c1ccccc1-2)OCC,/,-1,1,15*,/,11*,
COc1ccc(OC)c(/C=N/OC(=O)Nc2ccc(Cl)cc2)c1,9,0,0,2,-1,/,
O=C1Nc2ccccc2/C1=C/c1cnc[nH]1,6,-3,-1,6.4*,-3,4,
O=C(O)c1cc(S(=O)(=O)N2CC3CC(C2)c2cccc(=O)n2C3)ccc1F (configuration not stated),/,/,/,0,/,/,
Nc1ccc2ccc3cccc[n+]3c2c1,-12,-5,0,2,-11,/,
COC(=O)C1=C(c2ccc(F)cc2OCc2ccccc2)C[C@@H]2CC[C@H]1N2C(=O)NCC1CC1,3,8.4*,1,1,-10,/,MsrA activ conf=0
CCC(C)NC(=O)c1c(N)n(CCCOC)c2nc3ccccc3nc12 (configuration not stated),6,0,5.7*,0,16,/,Tb MetRS conf=5;Jurkat tox=4;Tb MetRS inh FP=0
NNC(=O)CN1C(=O)CN=C(c2ccccc2)c2cc(Br)ccc21,0,-3,22*,-1,12,/,Tb MetRS conf=3;Jurkat tox=1;Tb MetRS inh FP=6
CC(=O)Nc1ccc(N=Cc2c(O)n(Cc3ccco3)c(=O)[nH]c2=O)cc1,2,-4,0,5.2*,-12,6.0*,
CN1C(=O)N(C)C(=O)C2(Sc3ccccc3C2=O)C1=O,4,-2,0,59*,-3,1,
Cn1ncnc2c(=O)n(C)c(=O)nc1-2,-11,14*,40*,/,-9,/,MsrA activ conf=12*;Tb MetRS conf=21*;Jurkat tox=87*;Tb MetRS inh FP=5
COc1ccccc1N,/,/,/,0,/,/,
COc1ccc(OC)c(-n2c(O)c(C=Nc3c(C)n(C)n(-c4ccccc4)c3=O)c(=O)[nH]c2=O)c1,10,-4,-1,4,-6,/,
Cc1cc(N2CCNC[C@H]2C)ccc1N1CCN[C@@H](C)C1,/,/,/,0,/,/,
COc1ccc(/C=N/N=C(/N)N[N+](=O)[O-])c(OC)c1,6,-5,-1,7.9*,-10,5.6*,
N/C(=N\N=C/c1ccc(-c2ccc(O)c(C(=O)O)c2)o1)N[N+](=O)[O-],1,-4,0,5.2*,-9,4.7*,

# High-throughput results deposited in PubChem BioAssay by The Scripps Research Institute Molecular Screening Center.
